From ChEMBL document CHEMBL1122708, “Preparation and antibacterial activities of new 1,2,3-diazaborine derivatives and analogues” (1984)
Values after ≈ are worked out from the molar mass of the structure shown.

What was measured:
[1] = test system: Klebsiella aerogenes; test: Minimum inhibitory concentration of compound against Enterobacter aerogenes delta 220; type: functional
[2] = test system: Klebsiella pneumoniae; test: Minimum inhibitory concentration of compound against Klebsiella pneumoniae delta 217; type: functional
[3] = test system: Escherichia coli; test: Antibacterial activity againist Escherichia coli 120 infected NMRI mice after peroral administration; type: functional; conditions: po
How it was run: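 ED50 in NMRI mice infected intraperitoneally with E. coli 120; compound given orally immediately and 5 h after infection.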

[4] = test system: Neisseria gonorrhoeae; test: Minimum inhibitory concentration of compound against Neisseria gonorrhoeae AS 7720; type: functional
How it was run: (§1)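 Agar dilution on Kellogg agar, 10⁶ colony forming units, incubated 20 h at 36 °C in 5% CO₂; MIC is the lowest concentration giving no visible growth.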

[5] = test system: Proteus mirabilis; test: Minimum inhibitory concentration against Proteus mirabilis delta 89; type: functional
[6] = test system: Salmonella typhimurium; test: Minimum inhibitory concentration of compound against Salmonella Typhimurium delta 119; type: functional, Salmonella enterica subsp. enterica serovar Typhimurium; conditions: Salmonella enterica
[7] = test system: Neisseria gonorrhoeae; test: Minimum inhibitory concentration of compound against Neisseria gonorrhoeae W2; type: functional; how it was run: as §1
[8] = test system: Escherichia coli; test: Minimum inhibitory concentration of compound against Escherichia coli delta 120; type: functional

| MIC [1] [µg/mL] | MIC [2] [µg/mL] | MIC [4] [µg/mL] | MIC [5] [µg/mL] | MIC [6] [µg/mL] | MIC [7] [µg/mL] | MIC [8] [µg/mL] | SMILES | ED50 [3] [mg/kg] |
| --- | --- | --- | --- | --- | --- | --- | --- | --- |
| > 50 | 50 (≈ 165 µM) | > 8 | 50 (≈ 165 µM) | 12.5 (≈ 41.4 µM) | > 8 | 50 (≈ 165 µM) | O=S(=O)(c1ccccc1)N1N=Cc2ccc(O)cc2B1O | 100 |
| > 50 | 50 (≈ 107 µM) | 1 (≈ 2.14 µM) | 6.25 (≈ 13.3 µM) | > 50 | 8 (≈ 17.1 µM) | > 50 | O=S(=O)(c1cc(Cl)c(Cl)cc1Cl)N1N=Cc2cc(Br)ccc2B1O | > 300 |
| > 50 | 6.25 (≈ 18.7 µM) | 1 (≈ 2.99 µM) | 3.12 (≈ 9.32 µM) | 3.12 (≈ 9.32 µM) | 2 (≈ 5.98 µM) | 25 (≈ 74.7 µM) | Cc1ccc(S(=O)(=O)N2N=Cc3cc(Cl)ccc3B2O)cc1 | ~20 |
| 3.12 (≈ 11.5 µM) | 0.39 (≈ 1.43 µM) | 1 (≈ 3.67 µM) | 0.78 (≈ 2.87 µM) | 0.78 (≈ 2.87 µM) | 1 (≈ 3.67 µM) | 1.56 (≈ 5.73 µM) | CCCS(=O)(=O)N1N=Cc2sc(C)cc2B1O | 4.5 |
| > 50 | 0.78 (≈ 1.9 µM) | 1 (≈ 2.44 µM) | 3.12 (≈ 7.61 µM) | 3.12 (≈ 7.61 µM) | 8 (≈ 19.5 µM) | 6.25 (≈ 15.2 µM) | O=[N+]([O-])c1ccc(S(=O)(=O)N2N=Cc3cc(Br)ccc3B2O)cc1 | ~25 |
| > 50 | 25 (≈ 98 µM) | > 8 | > 50 | > 50 | > 8 | > 50 | CCCS(=O)(=O)N1N=Cc2c(ccn2C)B1O | > 300 |
| > 50 | 10 (≈ 31.8 µM) | 2 (≈ 6.37 µM) | 5 (≈ 15.9 µM) | 50 (≈ 159 µM) | 8 (≈ 25.5 µM) | > 50 | Cc1ccc(S(=O)(=O)N2N=Cc3c(C)cccc3B2O)cc1 | > 100 |
| > 50 | > 50 | > 8 | 25 (≈ 64.9 µM) | > 50 | > 8 | > 50 | Cc1ccc(S(=O)(=O)N2N=Cc3cc(Br)sc3B2O)cc1 | > 300 |
| > 50 | > 50 | > 8 | > 50 | > 50 | > 8 | > 50 | CS(=O)(=O)N1N=Cc2sccc2B1O | 113 |
| 50 (≈ 156 µM) | 0.78 (≈ 2.44 µM) | 0.5 (≈ 1.56 µM) | 1.56 (≈ 4.87 µM) | 6.25 (≈ 19.5 µM) | 0.5 (≈ 1.56 µM) | 25 (≈ 78.1 µM) | Cc1cc2c(s1)C=NN(S(=O)(=O)c1ccccc1C)B2O | 50 |
| > 50 | 12.5 (≈ 37.4 µM) | 1 (≈ 2.99 µM) | 25 (≈ 74.7 µM) | 12.5 (≈ 37.4 µM) | > 8 | > 50 | Cc1ccc(S(=O)(=O)N2N=Cc3ccc(Cl)cc3B2O)cc1 | ~50 |
| 25 (≈ 61.7 µM) | 1.56 (≈ 3.85 µM) | 0.5 (≈ 1.23 µM) | 0.78 (≈ 1.92 µM) | 3.12 (≈ 7.69 µM) | 1 (≈ 2.47 µM) | 25 (≈ 61.7 µM) | O=S(=O)(c1ccccc1Cl)N1N=Cc2sc(Br)cc2B1O | 39 |
| 50 (≈ 157 µM) | 10 (≈ 31.3 µM) | 8 (≈ 25.1 µM) | 6.25 (≈ 19.6 µM) | 10 (≈ 31.3 µM) | 8 (≈ 25.1 µM) | 25 (≈ 78.3 µM) | Nc1ccc(S(=O)(=O)N2N=Cc3c(F)cccc3B2O)cc1 | 65 |
| 25 (≈ 82.2 µM) | 1.56 (≈ 5.13 µM) | 1 (≈ 3.29 µM) | 3.12 (≈ 10.3 µM) | 3.12 (≈ 10.3 µM) | 8 (≈ 26.3 µM) | 12.5 (≈ 41.1 µM) | Cc1ccc(S(=O)(=O)N2N=Cc3oc(C)cc3B2O)cc1 | ~10 |
| 25 (≈ 54 µM) | 3.12 (≈ 6.75 µM) | 1 (≈ 2.16 µM) | 6.25 (≈ 13.5 µM) | 3.12 (≈ 6.75 µM) | 1 (≈ 2.16 µM) | 50 (≈ 108 µM) | CC(=O)Nc1ccc(S(=O)(=O)N2N=Cc3sc(Br)cc3B2O)c(Cl)c1 | 208 |
| 12.5 (≈ 36.7 µM) | 1.56 (≈ 4.58 µM) | 0.5 (≈ 1.47 µM) | 1.56 (≈ 4.58 µM) | 1.56 (≈ 4.58 µM) | 0.5 (≈ 1.47 µM) | 12.5 (≈ 36.7 µM) | Cc1cc2c(s1)C=NN(S(=O)(=O)c1ccccc1Cl)B2O | 49 |
| > 50 | 6.25 (≈ 26.3 µM) | > 8 | 25 (≈ 105 µM) | 12.5 (≈ 52.5 µM) | > 8 | 25 (≈ 105 µM) | Cc1ccc2c(c1)C=NN(S(C)(=O)=O)B2O | 42 |
| 10 (≈ 28.6 µM) | 0.78 (≈ 2.23 µM) | 1 (≈ 2.86 µM) | 0.39 (≈ 1.12 µM) | 3.12 (≈ 8.92 µM) | 1 (≈ 2.86 µM) | 10 (≈ 28.6 µM) | Cc1ccc2c(c1)C=NN(S(=O)(=O)c1ccc(N)cc1Cl)B2O | 14 |
| > 50 | > 50 | > 8 | 50 (≈ 95.8 µM) | > 50 | > 8 | > 50 | Cc1ccc(S(=O)(=O)N2N=Cc3cc4c(cc3B2O)C=NN(S(=O)(=O)c2ccc(C)cc2)B4O)cc1 | > 300 |
